This passage reports viability, IC50 and Activity results from ChEMBL document CHEMBL1781875, “Chemoenzymatic synthesis with lipase catalyzed resolution and evaluation of antitumor activity of (R/S)-2-[2-hydroxy-3-(4-phenylpiperazin-1-yl)propyl]-1H-pyrrolo[3,4-b]quinolin-3(2H)-one” (Eur J Med Chem, 2011).

Each structure is given as a SMILES string.

Test [1] has as its system A549. Briefly: Cytotoxicity against human A549 cells assessed as cell viability at 25 uM after 48 hrs by MTT assay relative to untreated control. The conditions noted are these: A549, 48 h, read-out: Activity. It is filed as functional. In short, it runs like this: (§1)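 Exponentially growing cells seeded at 2.0 × 10⁴ per well in 24-well plates, drug-treated in triplicate for 48 h at 37 °C under 5% CO₂. MTT in RPMI-1640 was added, followed by 2–3 h at 37 °C. Formazan was dissolved in DMSO and OD read at 540 nm. Viability is given as % of untreated cells (100%), mean ± SEM of three determinations.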
For orientation: Formazan colour is commonly taken as a measure of viable cells.

For test [2], the system named is A549. The test is described as follows: Cytotoxicity against human A549 cells assessed as inhibition of cell growth after 48 hrs by MTT assay. The test is classed as functional, cell-based. The conditions noted are these: A549, 48 h. In short, it runs like this:
as §1

In test [3] the test system is A549. The test is described as follows: Cytotoxicity against human A549 cells assessed as cell viability at 50 uM after 48 hrs by MTT assay relative to untreated control. The conditions noted are these: A549, 48 h, read-out: Activity. It is filed as functional. In short, it runs like this:
as §1

The subject of test [4] is SK-N-SH. Briefly: Cytotoxicity against human SK-N-SH cells assessed as cell viability at 10 uM after 48 hrs by MTT assay relative to untreated control. It is filed as functional. The conditions noted are these: read-out: Activity. In short, it runs like this:
as §1

Test [5] relates to SK-N-SH. The test is described as follows: Cytotoxicity against human SK-N-SH cells assessed as inhibition of cell growth after 48 hrs by MTT assay. The test is classed as functional, cell-based. In outline:
as §1

Test [6] deals with SK-N-SH. Briefly: Cytotoxicity against human SK-N-SH cells assessed as cell viability at 25 uM after 48 hrs by MTT assay relative to untreated control. The test is classed as functional. The conditions noted are these: read-out: Activity. In outline: as §1
Test [7] has as its system SK-N-SH. The test is described as follows: Cytotoxicity against human SK-N-SH cells assessed as cell viability at 50 uM after 48 hrs by MTT assay relative to untreated control. It is filed as functional. The conditions noted are these: read-out: Activity. In short, it runs like this: as §1
Test [8] has as its system A549. The test is described as follows: Cytotoxicity against human A549 cells assessed as cell viability at 10 uM after 48 hrs by MTT assay relative to untreated control. The conditions noted are these: A549, 48 h, read-out: Activity. The test is classed as functional. In outline: as §1
The subject of test [9] is A549. The test is described as follows: Cytotoxicity against human A549 cells assessed as cell viability at1 uM after 48 hrs by MTT assay relative to untreated control. It is filed as functional. In short, it runs like this:
as §1

The subject of test [10] is A549. Briefly: Cytotoxicity against human A549 cells assessed as cell viability at 0.1 uM after 48 hrs by MTT assay relative to untreated control. The conditions noted are these: A549, 48 h, read-out: Activity. It is filed as functional. In short, it runs like this:
as §1

Test [11] relates to SK-N-SH. The test is described as follows: Cytotoxicity against human SK-N-SH cells assessed as cell viability at 0.1 uM after 48 hrs by MTT assay relative to untreated control. The conditions noted are these: read-out: Activity. The test is classed as functional. In outline:
as §1

Test [12] has as its system SK-N-SH. Briefly: Cytotoxicity against human SK-N-SH cells assessed as cell viability at 1 uM after 48 hrs by MTT assay relative to untreated control. It is filed as functional. The conditions noted are these: read-out: Activity. In outline:
as §1

Test [13] relates to A549. The test is described as follows: Cytotoxicity against human A549 cells assessed as cell viability at 5 uM after 48 hrs by MTT assay relative to untreated control. The test is classed as functional. The conditions noted are these: A549, 48 h, read-out: Activity. In outline: as §1
For test [14], the system named is SK-N-SH. The test is described as follows: Cytotoxicity against human SK-N-SH cells assessed as cell viability at 5 uM after 48 hrs by MTT assay relative to untreated control. It is filed as functional. The conditions noted are these: read-out: Activity. In short, it runs like this: as §1

The IC50 is the concentration needed to halve the response being measured. As for `O=C1c2nc3ccccc3cc2CN1C[C@@H](O)CN1CCN(c2ccccc2)CC1`, the values for the viability at 25 µM in the test with A549 [1] and in the test on SK-N-SH [6] were 81.8% and 69.1%, respectively. Moreover, the IC50 was found to be 54.8 µM in the test on A549 [2] and 16.2 µM with SK-N-SH [5]. The results for the viability at 50 µM in the test on A549 [3] and in the test with SK-N-SH [7] were 74.7% and 49.4%, respectively. Besides, the viability at 10 µM was 76.8% with SK-N-SH [4] and 90.7% in the test on A549 [8].
In the case of `CC(=O)O[C@H](CN1CCN(c2ccccc2)CC1)CN1Cc2cc3ccccc3nc2C1=O`, the values for the viability at 25 µM in the test with A549 [1] and with SK-N-SH [6] were 85.6% and 84.2%, respectively. Also, the IC50 in the test on A549 [2] is 72.7 µM; in the test with SK-N-SH [5], 67.8 µM. Besides, the viability at 50 µM in the test with A549 [3] amounted to 83.3%; in the test on SK-N-SH [7] it was 79.3%. Moreover, the figures for the viability at 10 µM with SK-N-SH [4] and with A549 [8] were 95.5% and 98.4%, respectively.
As to `O=C1c2nc3ccccc3cc2CN1CC(O)CN1CCN(c2ccccc2)CC1` (racemic), the values for the viability at 25 µM in the test with A549 [1] and in the test on SK-N-SH [6] were 85.5% and 73.5%, respectively. For the same molecule, the IC50 with A549 [2] worked out at 63.2 µM; in the test with SK-N-SH [5], 65.1 µM. Further, the viability at 50 µM was determined as 78.7% in the test with A549 [3] and 70.5% in the test with SK-N-SH [7]. Besides, the viability at 10 µM was 78.3% in the test on SK-N-SH [4] and 96.5% with A549 [8].
Regarding `COc1cccc2c1C(=O)c1c(O)c3c(c(O)c1C2=O)C[C@@](O)(C(=O)CO)C[C@@H]3O[C@H]1C[C@H](N)[C@H](O)[C@H](C)O1` [DOXORUBICIN], the Activity in the test with A549 [9] was found to be 65.33%. In addition, the viability at 0.1 µM came to 76.6% in the test with A549 [10] and 72.5% in the test with SK-N-SH [11]. In addition, the 50% inhibitory concentration (IC50) in the test on SK-N-SH [5] was 19.9 µM. In addition, the viability at 1 µM in the test with SK-N-SH [12] amounted to 60.8%. The viability at 5 µM stood at 33.9% in the test on A549 [13] and 51% in the test on SK-N-SH [14].
